# Columns and labels:
# ATP-citrate synthase [1] = target: T1, ATP-citrate synthase (Rattus norvegicus, UniProt P16638); assay: Reversible binding potential for rat ATP-Citrate Lyase as carbon-carbon bond cleavage activity in citrate substrate
# T1 sequence (P16638 whole entry): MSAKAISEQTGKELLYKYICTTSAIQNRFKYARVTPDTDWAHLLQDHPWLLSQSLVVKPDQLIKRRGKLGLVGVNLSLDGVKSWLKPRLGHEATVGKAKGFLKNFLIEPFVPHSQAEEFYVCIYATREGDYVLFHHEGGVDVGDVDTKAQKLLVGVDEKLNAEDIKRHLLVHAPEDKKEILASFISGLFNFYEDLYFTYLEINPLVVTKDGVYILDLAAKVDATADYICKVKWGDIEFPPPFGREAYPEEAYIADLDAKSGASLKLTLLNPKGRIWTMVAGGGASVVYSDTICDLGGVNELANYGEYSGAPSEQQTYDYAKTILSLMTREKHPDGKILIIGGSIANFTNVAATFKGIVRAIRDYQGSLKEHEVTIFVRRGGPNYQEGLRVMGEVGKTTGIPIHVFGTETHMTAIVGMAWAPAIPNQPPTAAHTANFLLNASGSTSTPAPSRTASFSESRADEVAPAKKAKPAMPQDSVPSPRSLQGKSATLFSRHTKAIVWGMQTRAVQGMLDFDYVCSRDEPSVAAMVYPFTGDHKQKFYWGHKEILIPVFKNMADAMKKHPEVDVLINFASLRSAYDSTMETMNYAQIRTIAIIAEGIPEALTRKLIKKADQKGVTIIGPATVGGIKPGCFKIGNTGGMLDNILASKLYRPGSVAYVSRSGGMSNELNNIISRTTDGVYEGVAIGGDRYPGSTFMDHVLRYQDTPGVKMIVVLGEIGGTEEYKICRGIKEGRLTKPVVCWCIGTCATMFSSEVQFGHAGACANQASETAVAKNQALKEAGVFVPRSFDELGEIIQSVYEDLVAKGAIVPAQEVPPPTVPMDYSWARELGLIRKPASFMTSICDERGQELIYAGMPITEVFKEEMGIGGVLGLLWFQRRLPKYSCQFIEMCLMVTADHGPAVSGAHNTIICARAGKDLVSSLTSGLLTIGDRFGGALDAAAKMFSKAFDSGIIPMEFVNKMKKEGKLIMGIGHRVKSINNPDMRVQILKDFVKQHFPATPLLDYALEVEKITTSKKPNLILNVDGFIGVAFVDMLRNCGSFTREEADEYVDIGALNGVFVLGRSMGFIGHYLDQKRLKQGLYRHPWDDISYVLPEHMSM
# Summary of the method: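 Purified rat liver enzyme; carbon–carbon cleavage activity measured at 1.0 mM citrate (equal to Km). Ki derived by fitting rate data to the competitive inhibition equation, which reduces under these conditions to V = Vmax/(2 + [I]/Ki).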
# ATP-citrate synthase [2] = target: T1, ATP-citrate synthase; assay: Irreversible inactivation was evaluated against rat ATP-Citrate Lyase; nd= Time dependent inactivation was not detectable above thermal decay rate of 5.0 x10E-3 1/h at 2 mM inhibitor at […]; not detectable
# Summary of the method: (§1)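 Rat liver ATP citrate lyase (purified) incubated with 2 mM inhibitor at 25 °C in Tris-HCl pH 8.0; aliquots withdrawn over 48 h and placed directly into assay cocktail with saturating substrate. Remaining activity read as carbon–carbon cleavage of citrate to detect time-dependent inactivation.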
# ATP-citrate synthase [3] = target: T1, ATP-citrate synthase; assay: Irreversible inactivation of rat ATP-Citrate Lyase; nd=not detectable; summary of the method: as §1
Ki (ATP-citrate synthase [1]),Ki (ATP-citrate synthase [2]),Ki (ATP-citrate synthase [3]),Structure (SMILES)
0.15 µM,Not detectable,,O=C(O)C[C@@](O)(C(=O)O)[C@H](O)C(=O)O
58 µM,,Not detectable,O=C(O)C[C@@](O)(C(=O)O)[C@H](S)C(=O)O
150 µM,,Not detectable,O=C(O)C[C@@](O)(C(=O)O)[C@@H](S)C(=O)O
400 µM,,Not detectable,O=C(O)C[C@]1(C(=O)O)O[C@@H]1C(=O)O
340 µM,,Not detectable,O=C1C[C@@](C(=O)O)([C@@H](Cl)C(=O)O)O1
29 µM,,Not detectable,O=C(O)C[C@@](O)(C(=O)O)[C@@H](Cl)C(=O)O
480 µM,,Not detectable,CSSC(CC(=O)O)(CC(=O)O)C(=O)O

# The remaining lines, values behind:
Structure (SMILES),Ki (ATP-citrate synthase [1]),Ki (ATP-citrate synthase [2]),Ki (ATP-citrate synthase [3])
O=C(O)C[C@]1(C(=O)O)O[C@H]1C(=O)O,18 µM,,Not detectable
O=C(O)CC(S)(CC(=O)O)C(=O)O,295 µM,,Not detectable
O=C(O)/C=C(/CC(=O)O)C(=O)O,> 1000 µM,,Not detectable
CSS[C@H](C(=O)O)[C@@](O)(CC(=O)O)C(=O)O,34 µM,,Not detectable
O=C(O)/C=C(\CC(=O)O)C(=O)O [ACONITIC ACID],> 1000 µM,,Not detectable
C=C(CC(=O)O)C(=O)O [ITACONATE],> 1000 µM,,Not detectable
